The test system of experiment [1] is HL-60(TB). As to the kind of experiment: Growth inhibition of human HL-60(TB) cells incubated for 24 hrs by MTT assay. The conditions noted are these: HL-60, 24 h. The class given is functional, cell-based. Summed up: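 Cells at 1.2-1.8×10^4 cells/ml in DMEM with 10% FBS, 10 µg/ml insulin and 1% penicillin/streptomycin, plated overnight at 37°C. Serial 10-fold dilutions added to 0.01–100 µM final, medium as negative control, 24 h. MTT (5 mg/ml) added for 4 h, formazan dissolved in acid-isopropanol, A490 read. Eight separate experiments; percent viable cells used to derive IC50.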

Experiment [2] deals with MOLT-4. The experiment in a line: Growth inhibition of human MOLT4 cells incubated for 24 hrs by MTT assay. The class given is functional, cell-based. To be noted: MOLT-4, 24 h. Background: Tetrazolium assays rely on reduction of a dye to a coloured formazan, in cell work by metabolically active cells.
The subject of experiment [3] is HL-60(TB). As to the kind of experiment: Cell cycle arrest in human HL-60(TB) cells assessed as accumulation of apoptotic cells in pre-G phase at 0.294 uM after 24 hrs by propidium iodide staining based flow cytometry (reference value: 1.44%). The class given is functional. A general note: In flow cytometry, cells or beads pass a laser one at a time.
Experiment [4] relates to HL-60(TB). The experiment in a line: Cell cycle arrest in human HL-60(TB) cells assessed as accumulation at G0/G1 phase at 0.294 uM after 24 hrs by propidium iodide staining based flow cytometry (reference value: 68.43%). The class given is functional.
For experiment [5], the system named is HL-60(TB). As to the kind of experiment: Cell cycle arrest in human HL-60(TB) cells assessed as accumulation at G2/M phase at 0.294 uM after 24 hrs by propidium iodide staining based flow cytometry (reference value: 7.29%). The class given is functional.
The subject of experiment [6] is HL-60(TB). As to the kind of experiment: Cell cycle arrest in human HL-60(TB) cells assessed as accumulation at S phase at 0.294 uM after 24 hrs by propidium iodide staining based flow cytometry (reference value: 22.84%). The class given is functional.
Experiment [7] relates to MOLT-4. As to the kind of experiment: Cell cycle arrest in human MOLT4 cells assessed as accumulation of apoptotic cells in pre-G phase at 0.43 uM after 24 hrs by propidium iodide staining based flow cytometry (reference value: 0.88%). The class given is functional. Summed up:
(§1)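 MOLT-4 cells (1×10^6) exposed 24 h to 0.160 or 0.430 μM test agent, DMSO (0.002%) control; trypsinized, washed in ice-cold PBS, fixed in ice-cold 70% ethanol ≥2 h at 4°C, washed, stained with propidium iodide DNA kit; cell cycle distribution (pre-G, G0/G1, S, G2/M) by flow cytometry.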

In experiment [8] the test system is MOLT-4. The experiment in a line: Cell cycle arrest in human MOLT4 cells assessed as accumulation at G0/G1 phase at 0.43 uM after 24 hrs by propidium iodide staining based flow cytometry (reference value: 74.22%). The class given is functional. In a few lines:
as §1

In experiment [9] the test system is MOLT-4. As to the kind of experiment: Cell cycle arrest in human MOLT4 cells assessed as accumulation at G2/M phase at 0.43 uM after 24 hrs by propidium iodide staining based flow cytometry (reference value: 4.35%). The class given is functional. Summed up:
as §1

The test system of experiment [10] is MOLT-4. The experiment in a line: Cell cycle arrest in human MOLT4 cells assessed as accumulation at S phase at 0.43 uM after 24 hrs by propidium iodide staining based flow cytometry (reference value: 20.55%). The class given is functional. Summed up:
as §1

Experiment [11] concerns HL-60(TB). The experiment in a line: Induction of apoptosis in human HL-60(TB) cells assessed as live cells at 0.294 uM after 24 hrs by Annexin V-FITC/propidium iodide staining based flow cytometry (reference value: 98.57%). The class given is functional.
Experiment [12] deals with HL-60(TB). The experiment in a line: Induction of apoptosis in human HL-60(TB) cells assessed as early apoptotic cells at 0.294 uM after 24 hrs by Annexin V-FITC/propidium iodide staining based flow cytometry (reference value: 0.84%). The class given is functional.
The test system of experiment [13] is HL-60(TB). The experiment in a line: Induction of apoptosis in human HL-60(TB) cells assessed as late apoptotic cells at 0.294 uM after 24 hrs by Annexin V-FITC/propidium iodide staining based flow cytometry (reference value: 0.39%). The class given is functional.
Experiment [14] has as its system HL-60(TB). As to the kind of experiment: Induction of apoptosis in human HL-60(TB) cells assessed as necrotic cells at 0.294 uM after 24 hrs by Annexin V-FITC/propidium iodide staining based flow cytometry (reference value: 0.2%). The class given is functional.
Experiment [15] concerns MOLT-4. The experiment in a line: Induction of apoptosis in human MOLT4 cells assessed as live cells at 0.43 uM after 24 hrs by Annexin V-FITC/propidium iodide staining based flow cytometry (reference value: 99.12%). The class given is functional.
The test system of experiment [16] is MOLT-4. As to the kind of experiment: Induction of apoptosis in human MOLT4 cells assessed as early apoptotic cells at 0.43 uM after 24 hrs by Annexin V-FITC/propidium iodide staining based flow cytometry (reference value: 0.53%). The class given is functional.
The test system of experiment [17] is MOLT-4. The experiment in a line: Induction of apoptosis in human MOLT4 cells assessed as late apoptotic cells at 0.43 uM after 24 hrs by Annexin V-FITC/propidium iodide staining based flow cytometry (reference value: 0.24%). The class given is functional.
Experiment [18] deals with MOLT-4. The experiment in a line: Induction of apoptosis in human MOLT4 cells assessed as necrotic cells at 0.43 uM after 24 hrs by Annexin V-FITC/propidium iodide staining based flow cytometry (reference value: 0.11%). The class given is functional.
Experiment [19] relates to HL-60(TB). As to the kind of experiment: Induction of apoptosis in human HL-60(TB) cells assessed as increase in apoptotic cells at 0.294 uM after 24 hrs by Annexin V-FITC/propidium iodide staining based flow cytometry relative to control. The class given is functional.
The subject of experiment [20] is MOLT-4. The experiment in a line: Induction of apoptosis in human MOLT4 cells assessed as increase in apoptotic cells at 0.43 uM after 24 hrs by Annexin V-FITC/propidium iodide staining based flow cytometry relative to control. The class given is functional.

Each structure is given as a SMILES string.

What is called IC50 is the point on the concentration scale where inhibition reaches its midpoint. A higher IC50 goes with a need for much substance. On to `CCOC(=O)C1=C(C)NC(SCc2nnc(-c3ccccc3)o2)=NC1c1ccc(Cl)cc1` (stereo unspecified), for which the values for the IC50 with HL-60(TB) [1] and in the experiment on MOLT-4 [2] were 74.4 µM and 344 µM, respectively.
Take `CCOC(=O)C1=C(C)NC(=S)NC1c1cccc(O)c1` (stereo unspecified) [MONASTROL]: the results for the IC50 with HL-60(TB) [1] and in the experiment with MOLT-4 [2] were 0.147 µM and 0.215 µM, respectively. Further, the Activity in the experiment on HL-60(TB) [3] worked out at 6.89%; in the experiment with HL-60(TB) [4] it was 61.23%; in the experiment on HL-60(TB) [5], 9.98%; in the experiment with HL-60(TB) [6] it was 21.9%; in the experiment with MOLT-4 [7] it was 8.63%; in the experiment with MOLT-4 [8] it was 55.72%. In addition, the Activity in the experiment with MOLT-4 [9] is on record as 13.92%; in the experiment with MOLT-4 [10] it was 21.73%; with HL-60(TB) [11] it was 90.89%; with HL-60(TB) [12] it was 3.07%; in the experiment with HL-60(TB) [13], 3.19%; in the experiment on HL-60(TB) [14] it was 0.63%. The Activity in the experiment with MOLT-4 [15] was 89.2%; with MOLT-4 [16], 3.39%; in the experiment with MOLT-4 [17], 4.21%; with MOLT-4 [18] it was 1.03%. Further, the entries for the “fold change (FC)” value in the experiment on HL-60(TB) [19] and with MOLT-4 [20] were 5.1 and 10, respectively.
On to `CCOC(=O)C1=C(C)NC(SCc2nnc(-c3ccc(Cl)cc3)o2)=NC1c1ccccc1Cl` (stereo unspecified), for which the IC50 worked out at 193 µM in the experiment with HL-60(TB) [1] and 255 µM with MOLT-4 [2].
Regarding `CCOC(=O)C1=C(C)NC(SCc2nnc(-c3ccc(C)cc3)o2)=NC1c1ccc(Cl)cc1` (stereo unspecified), the IC50 with HL-60(TB) [1] came to 220 µM; with MOLT-4 [2], 538 µM.
